The results in this text go back to PubChem BioAssay.

Test [1] in a line: inhibitors of TNFa-induced NFkB p65 translocation, primary screen, imaging, HUVEC, MLSMR starter and 10KST1 sets (AID 438;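 active = inhibition above 20% together with a positive visual image hit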;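 note: compound added about 3h40 before a 20 min TNFalpha stimulation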;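 for inhibition: signal is the nuclear over cytoplasmic p65 intensity ratio per well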). As to conditions: HUVEC TNFa-induced p65 nuclear translocation; cell count: measured here: nuclei count (cytotoxicity indicator), at 2.08 µM; inhibition: at 2 µM, stronger effect = higher value, 0% TNFa-plus-vehicle, 100% no-TNFa wells.
Test [2] is described as follows: inhibitors of mutant huntingtin aggregation, primary screen, imaging, exon1htt(103Q)mCFP cells, high-content imaging (AID 483).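 For nuclei count: percent of the per-plate median nuclei count of sample wells.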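 Note: compound exposure lasted 3 days before fixation.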 As to conditions: exon1htt(103Q)mCFP cell line, aggregate imaging, at 2 µM; inhibition of aggregation: stronger effect = higher value; nuclei count: measured here: cell count, toxicity.
Test [3] can be described thus: inhibitors of E-selectin induction by TNFa, primary screen, imaging, HUVEC, immunofluorescence, MLSMR starter and 10KST1 sets (AID 487;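 active = visually confirmed hit in the image check and inhibition above 20%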;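 for inhibition: signal is fraction of cell area covered by stained E-selectin grains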;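 for nuclei count: 100% = median nuclei count of all wells on the same plate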). As to conditions: HUVEC TNFalpha-induced E-selectin immunofluorescence imaging, at 2 µM; inhibition: stronger effect = higher value; nuclei count: measured here: cell number, toxicity.
In test [4] the target is Voltage-gated potassium channel subunit beta-2 (Rattus norvegicus) (UniProt P62483). The test is described as follows: KvBeta enzyme negative modulators, primary screen, biochemical, NADPH fluorescence (AID 622;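 active = fluorescence slope higher than the sample average by over 3 SD, cut at about -0.22 in these data, passing the limit was not always enough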;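 note: slope of raw intensity against log time taken from 70 to 1610 s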). As to conditions: recombinant KvBeta, 4-cyanobenzaldehyde reduction, at 10 µM, stronger effect = higher value.
Voltage-gated potassium channel subunit beta-2 (Rattus norvegicus), sequence (P62483 whole entry, looked up): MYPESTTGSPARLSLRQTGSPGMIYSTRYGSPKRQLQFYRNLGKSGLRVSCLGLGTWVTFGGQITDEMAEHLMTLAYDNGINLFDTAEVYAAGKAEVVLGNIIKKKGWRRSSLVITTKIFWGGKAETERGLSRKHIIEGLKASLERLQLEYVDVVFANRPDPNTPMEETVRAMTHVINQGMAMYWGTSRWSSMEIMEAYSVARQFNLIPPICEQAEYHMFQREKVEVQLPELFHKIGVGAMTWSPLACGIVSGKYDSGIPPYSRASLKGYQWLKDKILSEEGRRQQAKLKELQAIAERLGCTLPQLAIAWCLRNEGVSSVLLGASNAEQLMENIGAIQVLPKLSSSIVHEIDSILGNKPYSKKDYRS
Test [5] shares this target. The test is described as follows: KvBeta positive modulators, primary screen, biochemical, NADPH fluorescence (AID 623;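 active = NADPH fluorescence slope more negative than the mean of all samples by about 3 SD, 99.7% confidence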;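 note: fluorescence intensity change per second fitted from 20 to 320 s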). Conditions: Recombinant KvBeta, NADPH fluorescence decrease slope, 10 min; at 10 µM; stronger effect = lower value.
For test [6], the target named is Muscarinic acetylcholine receptor M4 (Homo sapiens) (UniProt P08173). The test is described as follows: compounds altering M4/GIRK thallium flux, either direction, primary screen, M4 allosteric agonist project, cell-based, HEK293 M4/GIRK, BTC-AM (AID 625;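 active = fluorescence slope after compound addition differing from the mean of all tested samples at 99.7% confidence, mostly higher but some lower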;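 note: thallium influx through GIRK channels coupled to M4 in HEK293 cells with BTC-AM dye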). As to conditions: at 10 µM, actives lie on both sides. The method, boiled down:
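System: HEK293 cells with M4 receptor and GIRK channels | Incubation: Cells overnight at 37 °C, BTC-AM loading 1 h, reads 2 min total | Technique: Kinetic BTC-AM fluorescence sampled at 1 Hz, 10 s pre-addition baseline | Measure: Post-addition slope, 15–24 s, of baseline-normalized fluorescence | Control set: Carbachol positive, DMSO negative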

Test [7] can be described thus: inhibitors of Sendai virus-induced IRF3 signaling, primary screen, TLR/RLR signaling modifier project, cell-based, Sendai virus stimulus, luciferase, 10K MLSCN set (AID 602276;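 active = inhibition at or above 50% at 10 µM; inactive = inhibition below 50%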;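 note: firefly luciferase from ISG56 promoter only with Renilla not read in this screen; 0% = Sendai virus plus DMSO and 100% = medium plus DMSO without virus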). Conditions: HEK293 RL24 IRF3 luciferase reporter, at 10 µM, stronger effect = higher value. A general note: A reporter such as luciferase makes a cellular process visible.
A short description of test [8]: inhibitors of poly I:C-induced TLR3 signaling, primary screen, cell-based, poly I:C stimulus, luciferase, 10K MLSCN set (AID 602277;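 active = inhibition of the reporter signal at or above 50%; inactive = inhibition below 50%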). Conditions: HEK293-TLR3 RL24 IRF3 luciferase reporter, at 10 µM, stronger effect = higher value.

Calls of active or inactive are those of the source.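 Rule for the calls, unless noted: active = visual image review flags a hit and inhibition of aggregation exceeds 20%; inconclusive = visual hit but inhibition at or below 20%; inactive = no hit on visual image review.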

In general, inhibition refers to the change of the read-out against control, counted positive when it falls.

Muscarinic acetylcholine receptor M4 (Homo sapiens), sequence (P08173 whole entry, looked up): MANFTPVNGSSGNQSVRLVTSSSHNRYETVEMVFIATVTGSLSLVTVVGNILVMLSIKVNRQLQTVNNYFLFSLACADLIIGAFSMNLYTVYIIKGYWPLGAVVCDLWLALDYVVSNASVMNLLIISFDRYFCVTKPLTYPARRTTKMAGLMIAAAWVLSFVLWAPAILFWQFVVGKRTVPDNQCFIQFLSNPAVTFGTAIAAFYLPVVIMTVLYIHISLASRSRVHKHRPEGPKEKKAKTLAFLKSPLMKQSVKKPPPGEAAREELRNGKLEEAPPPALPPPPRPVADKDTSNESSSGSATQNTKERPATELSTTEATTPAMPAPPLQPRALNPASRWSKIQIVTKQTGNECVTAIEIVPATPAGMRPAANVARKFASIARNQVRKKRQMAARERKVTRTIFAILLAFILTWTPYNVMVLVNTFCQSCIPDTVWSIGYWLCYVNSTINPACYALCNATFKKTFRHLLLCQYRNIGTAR

Turning to `Cn1cnnc1SCC(=O)Nc1sc2c(c1C#N)CCCCC2`, in test [1], the cell count was 564. Further, the inhibition in test [1] was -29.4% (inactive); in test [3], -29.2% (inactive); in test [7], -24.5% (inactive); in test [8] it was -31.5% (inactive). In test [2], the inhibition of aggregation was 2.6% (inactive). The values for the nuclei count in test [2] and in test [3] were 80.6% and 108%, respectively. Besides, the fluorescence slope in test [4] is -0.499 (inactive); in test [6], 0.00534 (inactive). For the same compound, the NADPH fluorescence slope in test [5] is 0.000104 (inactive).

On to `CSc1nnc(-c2cnccn2)n1C`, for which the cell count in test [1] came to 679. Further, the inhibition in test [1] is -15.7% (inactive); in test [3], -73.6% (inactive); in test [7], 22.1% (inactive); in test [8] it was 25.7% (inactive). Moreover, the inhibition of aggregation in test [2] is -6.5% (inactive). For the same compound, the results for the nuclei count in test [2] and in test [3] were 121% and 109%, respectively. The fluorescence slope in test [4] was -0.603 (inactive); in test [6] it was 0.00641 (inactive). Further, in test [5], the NADPH fluorescence slope is -3.8e-06 (inactive).

Turning to `CCSc1nc2c(c(=O)n1CC)SC(C)C2` (centres undefined), the cell count in test [1] is 224. Besides, the inhibition was 2.8% (inactive) in test [1], 8.4% (inactive) in test [3], 7.34% (inactive) in test [7] and 18.7% (inactive) in test [8]. Further, in test [2], the inhibition of aggregation was 0.4% (inactive). Moreover, the nuclei count in test [2] worked out at 92.4%; in test [3], 95%. The values for the fluorescence slope in test [4] and in test [6] were -0.401 (inactive) and 0.00651 (inactive), respectively. Further, the NADPH fluorescence slope in test [5] is -0.000126 (inactive).

Regarding `COCCn1cc(C(=O)NCCCN2CCC(C)CC2)c2c3ccccc3n(C)c2c1=O`, in test [1], the cell count is 493. Also, the inhibition in test [1] was 2.1% (inactive); in test [3] it was -38.5% (inactive); in test [7] it was 0.372% (inactive); in test [8], 16.6% (inactive). Further, the inhibition of aggregation in test [2] is -2.6% (inactive). The nuclei count in test [2] was 110%; in test [3], 115%. Further, the fluorescence slope in test [4] was -0.562 (inactive); in test [6], 0.00626 (inactive). For the same compound, the NADPH fluorescence slope in test [5] was -5.2e-05 (inactive).

Take `CC(=O)c1c(C)nc(C)nc1NC(=O)Cc1ccccc1`: the cell count in test [1] is 234. Besides, the inhibition is -4.4% (inactive) in test [1], 2.9% (inactive) in test [3], 12.7% (inactive) in test [7] and 20.5% (inactive) in test [8]. Besides, the inhibition of aggregation in test [2] is 37.5% (inactive). Further, the nuclei count in test [2] was 79.9%; in test [3], 84.4%. Moreover, the fluorescence slope in test [4] was -0.566 (inactive); in test [6], 0.00735 (inactive). Moreover, the NADPH fluorescence slope in test [5] was -4.2e-05 (inactive).

Turning to `O=C(O)CCC(=O)Nc1nc(-c2ccccc2)cs1`, the cell count in test [1] was found to be 546. Also, the inhibition was -24.7% (inactive) in test [1], 4.3% (inactive) in test [3], 16.3% (inactive) in test [7] and 23.8% (inactive) in test [8]. Moreover, the inhibition of aggregation in test [2] was -8.2% (inactive). Moreover, the nuclei count in test [2] was found to be 110%; in test [3] it was 147%. The results for the fluorescence slope in test [4] and in test [6] were -0.449 (inactive) and 0.00599 (inactive), respectively. For the same compound, the NADPH fluorescence slope in test [5] is 0.00011 (inactive).

As for `CCN1C(=O)N(CC)C2C1N(C(C)=O)C(=O)N2C(C)=O` (centres undefined), the cell count in test [1] was determined as 373. The inhibition in test [1] is 3.7% (inactive); in test [3], -9.3% (inactive); in test [7], 13.4% (inactive); in test [8], 16.9% (inactive). For the same compound, the inhibition of aggregation in test [2] was 0.2% (inactive). Also, the nuclei count amounted to 115% in test [2] and 117% in test [3]. Further, the fluorescence slope in test [4] was -0.579 (inactive); in test [6], 0.0074 (inactive). The NADPH fluorescence slope in test [5] was -6.5e-05 (inactive).

With `CCn1c(=O)n(CC(=O)N(C)Cc2ccccc2)c(=O)c2ccccc21`, the cell count in test [1] turned out to be 684. Also, the inhibition in test [1] is -16.4% (inactive); in test [3], 65.6% (active); in test [7], 11.1% (inactive); in test [8] it was 10.9% (inactive). Moreover, the inhibition of aggregation in test [2] was 3.2% (inactive). In addition, the nuclei count in test [2] worked out at 120%; in test [3] it was 94.4%. Further, the fluorescence slope is -0.559 (inactive) in test [4] and 0.00592 (inactive) in test [6]. Also, in test [5], the NADPH fluorescence slope is -2.3e-05 (inactive).

As to `Cc1ccc(SCCNS(=O)(=O)c2ccc(F)cc2)cc1`, the cell count in test [1] worked out at 348. Besides, the inhibition was 4% (inactive) in test [1], -53.9% (inactive) in test [3], 8.34% (inactive) in test [7] and 12.7% (inactive) in test [8]. The inhibition of aggregation in test [2] is -4.1% (inactive). Further, the nuclei count in test [2] was determined as 106%; in test [3] it was 122%. In addition, the figures for the fluorescence slope in test [4] and in test [6] were -0.55 (inactive) and 0.0043 (inactive), respectively. Moreover, in test [5], the NADPH fluorescence slope is -3.1e-05 (inactive).

With `Cc1ccc(N2CCN(C(=O)c3ccccc3Br)CC2)c(C)c1`, in test [1], the cell count was determined as 655. Further, the inhibition in test [1] was -20.4% (inactive); in test [3], -13.4% (inactive); in test [7], 15.2% (inactive); in test [8] it was 23.3% (inactive). The inhibition of aggregation in test [2] is 0% (inactive). Besides, the nuclei count in test [2] worked out at 91.9%; in test [3], 101%. The fluorescence slope in test [4] is -0.532 (inactive); in test [6], 0.00352 (inactive). In test [5], the NADPH fluorescence slope is 5.2e-06 (inactive).

In the case of `CCOc1ccc(N(C)S(=O)(=O)c2ccc3[nH]cc(C(=O)NCC4CCCO4)c(=O)c3c2)cc1` (centres undefined), the cell count in test [1] came to 313. Also, the inhibition was 3.3% (inactive) in test [1], 4% (inactive) in test [3], 1.36% (inactive) in test [7] and 23% (inactive) in test [8]. Further, in test [2], the inhibition of aggregation is -9.8% (inactive). The values for the nuclei count in test [2] and in test [3] were 67.5% and 96.5%, respectively. Besides, the fluorescence slope in test [4] was -0.567 (inactive); in test [6], 0.00944 (inactive). Also, the NADPH fluorescence slope in test [5] was -4.5e-05 (inactive).

Take `CCCn1nc(NS(=O)(=O)c2ccccc2)c2cc3ccccc3nc21`: the cell count in test [1] was 468. Further, the inhibition in test [1] was -3.8% (inactive); in test [3], 12% (inactive); in test [7], 6.34% (inactive); in test [8], 14.1% (inactive). Moreover, the inhibition of aggregation in test [2] is -8.5% (inactive). The nuclei count in test [2] is 110%; in test [3], 102%. The fluorescence slope in test [4] was -0.598 (inactive); in test [6], 0.00512 (inactive). Moreover, in test [5], the NADPH fluorescence slope was 2.9e-05 (inactive).

Turning to `Cn1c(=O)c2c(nc(SCc3nn[nH]n3)n2Cc2ccccc2F)n(C)c1=O`, in test [1], the cell count came out at 481. Further, the inhibition in test [1] was -9.5% (inactive); in test [3] it was -5.3% (inactive); in test [7] it was 15% (inactive); in test [8], 17.9% (inactive). In addition, the inhibition of aggregation in test [2] is 13.9% (inactive). Besides, the figures for the nuclei count in test [2] and in test [3] were 81.9% and 96.9%, respectively. Further, the values for the fluorescence slope in test [4] and in test [6] were -0.535 (inactive) and 0.00622 (inactive), respectively. Moreover, in test [5], the NADPH fluorescence slope was 4.4e-06 (inactive).

With `COC(=O)c1[nH]c2c(c1C)C(=O)CC(c1cccs1)C2` (centres undefined), the cell count in test [1] was 315. Also, the inhibition in test [1] was 4.5% (inactive); in test [3], -126% (inactive); in test [7] it was 34.9% (inactive); in test [8] it was 79.5% (active). In addition, the inhibition of aggregation in test [2] was -123% (inactive). The figures for the nuclei count in test [2] and in test [3] were 2% and 134%, respectively. Moreover, the fluorescence slope was -0.473 (inactive) in test [4] and 0.00476 (inactive) in test [6]. Besides, the NADPH fluorescence slope in test [5] was -2.2e-05 (inactive).
